Experimental findings from ChEMBL document CHEMBL3745659, “Synthesis and Characterization of 4,11-Diaminoanthra[2,3-b]furan-5,10-diones: Tumor Cell Apoptosis through tNOX-Modulated NAD(+)/NADH Ratio and SIRT1” (J Med Chem, 2015) are described below.

Activity calls are given as the source filed them. No cut-off for these calls is given here.

Data set [1] has as its system CCRF-CEM. In words: Antiproliferative activity against human CEM cells after 72 hrs by MTT assay. It is filed as functional, cell-based.
Data set [2] deals with AGS. In words: Induction of apoptosis in human AGS cells assessed as necrotic cells at 0.05 uM after 24 hrs by annexin V-FITC staining-based flow cytometric analysis (Rvb=0.9%). It is filed as functional. Summed up:
(§1)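 AGS cells exposed to compound for 24 h; Annexin V-FITC staining and flow cytometry used to give percentage of apoptotic cells; mean ± S.E. from at least three independent experiments.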
Background: A flow cytometer gives signals particle by particle.

The subject of data set [3] is AGS. In words: Induction of apoptosis in human AGS cells assessed as viable cells at 0.05 uM after 24 hrs by annexin V-FITC staining-based flow cytometric analysis (Rvb=91.5%). It is filed as functional. The conditions noted are these: read-out: Activity. In short, it runs like this:
as §1

Data set [4] has as its system Calf thymus DNA. In words: Binding affinity to calf thymus double stranded DNA by spectrophotometric titration method. It is filed as nucleic-acid assay. The conditions noted are these: Bos taurus. In short, it runs like this: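 Absorption spectra of compound recorded while double-stranded DNA concentration was increased (spectrophotometric titration); extinction at absorption maxima 540 and 585 nm and band shift followed.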

Data set [5] deals with K562. In words: Antiproliferative activity against human K562 cells after 72 hrs by MTT assay. It is filed as functional, cell-based. The conditions noted are these: K562, 72 h. For orientation: Formazan colour is commonly taken as a measure of viable cells.
A short description of data set [6]: Drug uptake in human K562/4 cells at 3 uM incubated for 2 hrs by flow cytometric analysis. It is filed as ADME, cell-based. The conditions noted are these: k562/4, 2 h. In short, it runs like this:
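K562 and K562/4 cells incubated 2 h with 3 µM compound; uptake measured by flow cytometry as ratios (arbitrary units) of mean fluorescence channels of the histograms; verapamil (10 µM), a Pgp transport blocker, added 30 min before compound where used.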

The subject of data set [7] is L1210. In words: Antiproliferative activity against mouse L1210 cells after 72 hrs by MTT assay. The conditions noted are these: L1210, 72 h.
Data set [8] concerns AGS. In words: Induction of apoptosis in human AGS cells after 24 hrs by annexin V-FITC staining-based flow cytometric analysis. It is filed as functional, cell-based. In short, it runs like this: as §1
For data set [9], the system named is AGS. In words: Induction of apoptosis in human AGS cells assessed as viable cells at 0.1 uM after 24 hrs by annexin V-FITC staining-based flow cytometric analysis (Rvb=91.5%). The conditions noted are these: read-out: Activity. It is filed as functional. In short, it runs like this: as §1
The target in data set [10] is T1, DNA topoisomerase 1 (Homo sapiens) (UniProt P11387).
T1 sequence (whole entry): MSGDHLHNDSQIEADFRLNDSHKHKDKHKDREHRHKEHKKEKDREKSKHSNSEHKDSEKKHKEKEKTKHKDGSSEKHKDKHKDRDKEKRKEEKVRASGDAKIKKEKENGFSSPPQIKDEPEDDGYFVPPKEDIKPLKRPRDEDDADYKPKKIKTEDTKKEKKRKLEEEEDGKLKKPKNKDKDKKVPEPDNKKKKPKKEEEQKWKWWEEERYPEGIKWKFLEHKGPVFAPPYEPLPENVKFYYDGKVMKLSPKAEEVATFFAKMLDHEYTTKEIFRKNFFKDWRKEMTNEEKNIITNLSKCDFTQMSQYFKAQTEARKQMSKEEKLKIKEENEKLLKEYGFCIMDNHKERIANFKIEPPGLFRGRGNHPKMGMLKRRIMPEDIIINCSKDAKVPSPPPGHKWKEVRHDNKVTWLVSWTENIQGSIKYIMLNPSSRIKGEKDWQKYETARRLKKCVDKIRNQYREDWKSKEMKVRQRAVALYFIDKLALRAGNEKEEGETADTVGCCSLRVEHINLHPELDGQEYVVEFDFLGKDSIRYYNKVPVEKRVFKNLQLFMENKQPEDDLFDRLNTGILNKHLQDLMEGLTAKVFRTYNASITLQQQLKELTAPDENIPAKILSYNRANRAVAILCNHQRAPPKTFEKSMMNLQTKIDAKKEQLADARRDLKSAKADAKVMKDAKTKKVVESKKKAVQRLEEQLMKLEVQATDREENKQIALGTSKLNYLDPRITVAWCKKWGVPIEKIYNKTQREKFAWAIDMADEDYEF
In words: Inhibition of Top1 (unknown origin)-mediated relaxation of pBR322 DNA at 2.5 uM incubated for 30 mins by ethidium bromide staining-based gel electrophoresis assay. In short, it runs like this: (§2)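 Supercoiled pBR322 plasmid treated with Top1 without drug or with compound at 0.5, 2.5 or 10 µM; camptothecin as reference; relaxation assessed by gel electrophoresis.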

Data set [11] deals with K562. In words: Resistance index, ratio of IC50 for human K562/4 cells to IC50 for human K562 cells. It is filed as functional.
Data set [12] addresses T2, NAD-dependent protein deacetylase sirtuin-1 (Homo sapiens) (UniProt Q96EB6).
T2 sequence (whole entry): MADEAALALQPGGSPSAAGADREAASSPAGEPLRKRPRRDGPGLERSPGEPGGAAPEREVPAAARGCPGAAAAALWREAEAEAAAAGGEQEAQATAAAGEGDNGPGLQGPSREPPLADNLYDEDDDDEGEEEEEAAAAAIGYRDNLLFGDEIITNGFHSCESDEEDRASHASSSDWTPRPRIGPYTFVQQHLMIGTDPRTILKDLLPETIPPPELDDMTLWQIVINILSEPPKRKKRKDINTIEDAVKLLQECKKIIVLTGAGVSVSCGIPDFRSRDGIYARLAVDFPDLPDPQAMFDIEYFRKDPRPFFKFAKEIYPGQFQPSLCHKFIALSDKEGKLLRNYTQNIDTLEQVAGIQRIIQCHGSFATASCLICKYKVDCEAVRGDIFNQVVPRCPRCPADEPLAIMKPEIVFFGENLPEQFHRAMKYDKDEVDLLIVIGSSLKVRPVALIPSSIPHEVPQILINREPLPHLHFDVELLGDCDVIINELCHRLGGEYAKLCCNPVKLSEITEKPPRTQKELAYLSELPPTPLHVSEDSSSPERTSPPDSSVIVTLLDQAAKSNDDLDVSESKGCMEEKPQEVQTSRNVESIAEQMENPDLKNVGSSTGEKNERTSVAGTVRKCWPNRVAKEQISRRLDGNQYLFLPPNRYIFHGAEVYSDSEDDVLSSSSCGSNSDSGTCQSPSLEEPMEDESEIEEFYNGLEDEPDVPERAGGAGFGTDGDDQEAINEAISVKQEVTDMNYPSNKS
In words: Inhibition of human recombinant SIRT1 deacetylase activity using Arg-His-Lys-Lys(epsilon-acetyl)-AMC as substrate at 5 uM incubated for 45 mins by fluorescence analysis.

In data set [13] the test system is AGS. In words: Induction of apoptosis in human AGS cells assessed as necrotic cells at 1 uM after 24 hrs by annexin V-FITC staining-based flow cytometric analysis (Rvb=0.9%). It is filed as functional. Summed up: as §1
In data set [14] the test system is AGS. In words: Downregulation of Bid protein level in human AGS cells after 24 hrs by Western blot analysis. It is filed as functional, cell-based.
Data set [15] concerns AGS. In words: Induction of apoptosis in human AGS cells assessed as viable cells at 1 uM after 24 hrs by annexin V-FITC staining-based flow cytometric analysis (Rvb=91.5%). It is filed as functional. To be noted: read-out: Activity. Summed up:
as §1

Data set [16] has as its system AGS. In words: Induction of apoptosis in human AGS cells assessed as early apoptotic cells at 0.05 uM after 24 hrs by annexin V-FITC staining-based flow cytometric analysis (Rvb=7.2%). It is filed as functional. In short, it runs like this:
as §1

Data set [17] deals with AGS. In words: […] in human AGS cells assessed as upregulation of E-Cad after 24 hrs by Western blot analysis. It is filed as functional, cell-based. For orientation: Immunoblotting shows a protein as a band on a membrane.
Data set [18] concerns the target T1, DNA topoisomerase 1 (Homo sapiens). In words: Inhibition of Top1 (unknown origin)-mediated relaxation of pBR322 DNA at 0.5 uM incubated for 30 mins by ethidium bromide staining-based gel electrophoresis assay. In short, it runs like this: as §2

On to `CNCCNc1c2c(c(NCCNC)c3occc13)C(=O)c1ccccc1C2=O`, for which the IC50 (commonly the concentration that inhibits the measured activity by half) is 190 nM in data set [1], 210 nM in data set [5] and 100 nM in data set [7]. The Activity in [2] is 7.5%; in [8], “Dose-dependent effect”; in [13] it was 15.4%; in data set [16] it was 13%. Further, the viability at 0.05 µM in data set [3] turned out to be 78.9%. In data set [4], the Ka worked out at 2.5 ×10⁶ /M. In addition, the Drug uptake entry in [6] was “Active”. Besides, the viability at 0.1 µM in [9] stood at 63.2%. Further, the inhibition entry in [10], in data set [12] and in data set [18] was “Active” in each case. Also, the “Ratio IC50” value in [11] is on record as 0.71. For the same compound, the result in data set [14] and in data set [17] was Active. For the same compound, in data set [15], the viability at 1 µM was found to be 61.6%.
